This passage reports growth inhibition results from PubChem BioAssay AID635 (SRMLSC, 2007).

Screen size: about 1,300 compounds; about 40 (3%) were called active. A selection follows. Results with a measured potency or affinity are listed apart. A number with no mark means an inactive call. How the calls were made is not given here.

The assay can be described thus: growth inhibition of wild-type E. coli BW25113 pool, dose response, OD615 (AID 635). Conditions: pooled mutant strains; at 100 µM (top of the series). In short, it runs like this: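 times: 20 h, 37 °C growth with compound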
For the compound `Cc1c(NC(=O)Nc2ccc(Cl)c(Cl)c2)c(=O)n(-c2ccccc2)n1C`, the growth inhibition was 1.5%.
On to `CCOC(=O)c1csc(Nc2nc3ccc(F)cc3s2)n1`, for which the growth inhibition is -0.43%.
Take `CC(C)C(c1nnnn1C1CCCC1)N1c2ccccc2CC1C` (stereo not given): the growth inhibition was 0.18%.
The result for `c1ccc(CCN2CCN(c3ncnc4c3cnn4-c3ccccc3)CC2)cc1` reads 6.43%; that for `O=C(Nc1cccc(C(F)(F)F)c1)N1CCC(c2nc(-c3ccc(F)cc3)no2)CC1`, -2.79%.
With `CC(C)(C)c1cc(C(F)(F)F)nc(SCCCNC(=O)c2ccco2)n1` the figure was 6.78%; with `Cc1ccc(C(c2nnnn2CCc2ccccc2)N2CCSCC2)cc1` (stereo not given), -0.97%.
Take `Cc1cc(C)c(C#N)c(SCC(=O)OC2CCCCC2)n1`: the growth inhibition is 4.58%.
With `CCCCn1nc(NC(=O)c2cccs2)c2cc3ccccc3nc21` the figure was -3.62%.
With `O=C(CCSc1nc(-c2ccco2)cc(C(F)(F)F)n1)N1CCCc2ccccc21` the figure was -1.07%.
Consider `CC(C)OCCCNc1ncnc2c1[nH]c1ccc(F)cc12`, for which the growth inhibition was -0.56%.
With `COC(=O)c1ccc(CSc2nc3ccccc3o2)cc1` the figure was -2.69%.
`CCOC(=O)Cc1ccc(NS(=O)(=O)c2ccc(SC)cc2)cc1`: the growth inhibition was 0.18%.
In the case of `Cc1ccc(C(C(=O)NC2CCCC2)N(Cc2cccs2)C(=O)CNC(=O)c2cccs2)o1` (stereo not given), the growth inhibition was 5.18%.
For the compound `COc1ccccc1N1CCN(C(=O)c2cc(-c3cccc(Cl)c3)on2)CC1`, the growth inhibition was -2.98%.
Turning to `Cc1noc(NS(=O)(=O)c2ccc(NC(=O)Nc3ccc(Cl)c(Cl)c3)cc2)c1C`, the growth inhibition is 7.34% (active).
With `CCn1cc(C(=O)O)c(=O)c2cnc(N3CCN(C(=O)Nc4ccccc4)CC3)nc21` the figure was 5.46%.
The result for `COc1ccccc1-c1noc(CCC(=O)Nc2cccc(C(F)(F)F)c2)n1` reads 9.08%.
The result for `Cc1onc(-c2ccccc2)c1C(=O)Nc1nnc(N(C)Cc2ccccc2)s1` reads -4.99%.
Regarding `COCCCN1C(=O)c2[nH]nc(-c3ccccc3O)c2C1c1ccc(Cl)cc1` (stereo not given), the growth inhibition was -4.43%.
With `CCOC(=O)c1nnn(-c2nonc2-n2cccc2)c1CN1CCC(C)CC1` the figure was 3.87%; with `Cc1cc(N2CCCCC2)n2ncc(-c3ccccc3)c2n1`, 1.76%; with `CCN(CCCNC(=O)c1[nH]c(C)c(C(C)=O)c1C)c1cccc(C)c1`, 1.22%.
As to `CC1Cc2ccccc2N1C(=O)Cn1c(=O)oc2cc(S(=O)(=O)NC3CCCC3)ccc21` (stereo not given), the growth inhibition was -2.66%.
The result for `Cc1ccc(C2C(S(C)(=O)=O)=C(O)C(=O)N2c2ccccc2)cc1` (stereo not given) (tested in a mixture with another compound) reads 3.27%; that for `Cc1noc(NS(=O)(=O)c2ccc(NC(=O)COc3ccc(Cl)cc3Cl)cc2)c1C`, 2.59%.
For the compound `Cc1cc(C)c(O)c(-c2cc(C(=O)Nc3ccc(S(=O)(=O)N4CCOCC4)cc3)[nH]n2)c1`, the growth inhibition is 3.2%.
With `O=C(CSc1nc2ccccc2o1)Nc1nc2c(s1)CCCC2`, the growth inhibition was -2.1%.
With `Cc1nc2c(C(=O)NCc3ccc4c(c3)OCO4)c[nH]n2c(=O)c1Cc1ccccc1F` the figure was 0.56%; with `Cc1ccc(-n2c(C)cc(C(=O)COC(=O)c3c(C)noc3C)c2C)cc1`, -5.46%.
The result for `O=C(Nc1nc(-c2ccccc2)cs1)c1cccs1` reads -1.94%; that for `COC(=O)c1[nH]c2cccc(OC)c2c1NC(=O)CN1CC2(C)CC1CC(C)(C)C2` (stereo not given), 1.93%.
With `COc1ccc(-c2csc(NCc3ccco3)n2)cc1C` the figure was -4.35%; with `Cc1cccc(NC(=O)CSc2nnc(-c3cc(C)n(-c4ccccc4)c3C)o2)c1C`, 0.15%; with `CC(=O)Nc1cccc(NC(=O)c2oc3ccccc3c2C)c1`, 2.78%.
As to `Clc1ccc(Cl)c(-c2nn3c(COc4ccccc4)nnc3s2)c1`, the growth inhibition is 2.46%.
The result for `CCOc1cc(S(=O)(=O)n2cc(-c3ccc(F)cc3)c(N)n2)cc(OCC)c1OCC` reads -3.17%; that for `Brc1cc(Br)c2ncnc(N3CCCCC3)c2c1`, 1.95%.
With `CN(C)c1nc(SCCOC(=O)Nc2ccccc2)nc(N(C)C)n1` the figure was 3.85%; with `CC1CCN(S(=O)(=O)c2cccc(C(=O)NCc3cccs3)c2)CC1`, 0.28%.
`Cc1cccc(Cc2c(C)nc3c(C(=O)NCc4ccco4)cnn3c2C)c1`: the growth inhibition is -6.42%.
Consider `COc1ccc(-c2[nH]ncc2Oc2ccccc2OC)c(O)c1`, for which the growth inhibition was 7.41%.
With `Cc1ccc(SC/C(O)=C(\C#N)c2nc3ccccc3s2)cc1` the figure was 0.79%; with `CCOc1cc(S(=O)(=O)N2CCN(Cc3ccccc3)CC2)ccc1Br`, -3.26%.
The result for `Cc1ccc2nc(NC(=O)CNS(=O)(=O)c3ccc(Br)s3)sc2c1` reads 1.78%; that for `CCOc1cc(C)c(C(C)C)cc1S(=O)(=O)N1CC(C)OC(C)C1` (stereo not given), 3.51%; that for `O=S(=O)(Nc1cc(Cl)ccc1N1CCCCC1)c1cccs1`, 3.05%.
The result for `COc1ccc(-c2[nH]c(-c3cccc(OC)c3)nc2SCC(=O)NCc2ccco2)cc1` reads -2.87%; that for `CC1CCN(S(=O)(=O)c2ccc(Cl)cc2Br)CC1`, 7.88%.
Regarding `Cn1c(C(=O)N2CCc3ccccc3C2)cc2oc3ccccc3c21`, the growth inhibition was -4.13%.
With `Cc1nn(-c2ccccc2)c2sc(C(=O)N(CC(=O)NC(C)(C)C)Cc3ccco3)cc12` the figure was -4.44%; with `COc1cc(NS(=O)(=O)c2ccc(NC(=O)COc3ccccc3Cl)cc2)nc(OC)n1`, -7.59%.
With `CC(C)c1nnc(NC(=O)c2c(O)c3cccc4c3n(c2=O)CC4)s1` the figure was -11%; with `CCOc1cccc(NC(=O)C2CC(=O)N(C)C(=Nc3cccc(F)c3)S2)c1` (stereo not given), -8.98%; with `Cc1cccc(S(=O)(=O)Nc2nc3ccccc3nc2NCc2ccco2)c1`, 2.5%.
`Cc1ccc(CN2CCSc3ccc(C(=O)N4CCN(c5ncccn5)CC4)cc32)cc1`: the growth inhibition is -4.07%.
`CC(C)(C)OC(=O)N1CCC[C@H]1c1nnc(SCc2ccc(Cl)cc2Cl)o1`: the growth inhibition was 6.74%.
As for `CC(C)(C)n1nnnc1C(c1cccs1)N(Cc1ccccc1)Cc1cccnc1` (stereo not given), the growth inhibition is 3.16%.
With `O=C(c1ccc(COc2c(F)c(F)cc(F)c2F)o1)N1CCN(c2ccc(Cl)cc2)CC1` the figure was -6.87%; with `O=C1OC(c2ccc(O)cc2)(c2ccc(O)cc2)c2ccccc21`, 0.54%.
